Compound activity (PubChem)
PKA-R2B activ – activators of human PKA-R2B complex. 0.079% of 340,000 active. P22694+P31323. activation, % at 11.4 µM. PKA-R2B holoenzyme dissociation, Cy5-IP20 fluorescence polarization; R2B truncated from residue 108, S112A mutant; 0% DMSO only, 100% 113 µM cGMP;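 active means activation above a cutoff set at the mean over all compounds plus 3 SD, cut at about 18% in these data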;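 further: higher means more holoenzyme dissociation and a rise in polarization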
Target sequence (P31323 whole entry, looked up, other chains not shown, the tested form may be a part): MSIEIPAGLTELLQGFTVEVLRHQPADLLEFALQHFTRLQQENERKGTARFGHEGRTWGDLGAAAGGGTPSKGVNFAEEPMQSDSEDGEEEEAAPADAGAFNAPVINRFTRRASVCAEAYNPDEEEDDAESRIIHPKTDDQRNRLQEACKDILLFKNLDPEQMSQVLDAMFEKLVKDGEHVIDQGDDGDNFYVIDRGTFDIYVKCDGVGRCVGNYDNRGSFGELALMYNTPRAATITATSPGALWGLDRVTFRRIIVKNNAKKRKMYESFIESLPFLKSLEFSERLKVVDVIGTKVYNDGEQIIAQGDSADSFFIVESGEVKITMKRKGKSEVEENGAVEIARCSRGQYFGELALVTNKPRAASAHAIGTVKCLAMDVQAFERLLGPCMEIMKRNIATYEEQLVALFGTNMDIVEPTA
PKA-R1A act – PKA-R1A complex activation; P00514+P68181; PKA-R1A dissociation, Cy5-IP20 fluorescence polarization; scaled: DMSO 0%, 113 µM cGMP 100%; activation, % at 11.4 µM; 0.083% of 340,000 active; AID 504707;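 active means percent activation above the mean of all tested compounds plus 3 SD, cut at about 19% in these data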;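 further: higher means more PKAc released from R1A so a rise in polarization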
Rin1 Abl inh – blocks binding of human Rin1 to Abl; 0.4% of 360,000 active; TR-FRET Rin1/Abl binding, biochemical; P00519+Q13671; inhibition, % at 7.35 µM; AID 588664; in the data active means inhibition above about 5%, passing the limit was not always enough
UCH37 DUB inh – blocks the human deubiquitinase UCH37; AID 588478; 0.33% of 330,000 active; purified proteasome/UCH37, Ub-AMC cleavage fluorescence; inhibition, % (concentration not given with the values);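 active means mean inhibition over replicate wells above about 20%, limit read from the data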;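 further: 0% = compound-free wells with enzyme and 100% = wells lacking proteasome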
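Assay system: Proteasome-bound UCH37. Buffer or medium: pH 7.4 Tris-HCl (50 mM) with ovalbumin, ATP-MgCl2, DTT. Incubation: 30 min preincubation with enzyme, 25 min cleavage at room temperature. Measured by: fluorescence, ex 355 nm, em 460 nm. Read-out basis: percent inhibition. Control set: wells without proteasome as full block, compound-free enzyme plus substrate as uninhibited.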
Rin1-Abl confirm – confirmation of inhibitors of human Rin1-Abl interaction | 49% of 1,300 active | inhibition, % at 7.35 µM | TR-FRET Rin1-Abl binding, purified proteins | shares compounds with Rin1 Abl inh
GFP quencher – quenches GFP fluorescence, counter-screen for Rin1-Abl inhibitors; shares compounds with Rin1 Abl inh; inhibitors/quenchers counterscreen; inhibition, % at 6.75 µM; 8.5% of 1,300 active; AID 602125;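 further: ABL1-eGFP fusion protein alone without its partner RIN1-SBP; 0% = protein with vehicle and 100% = wells lacking protein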
* hit, by the source's call. Sampled rows, rich in hits. Any-hit rate of the full collection: about 0.79%. Unless noted, no stated cut-off is given here; in the data, active means inhibition above about 6.5%; inactive means the rest.

Results for C[C@H](NC(=O)c1ncn2c1c(=O)[nH]c1ccccc12)c1ccccc1 ?
PKA-R2B activ: -7.9; PKA-R1A act: -11.1; Rin1 Abl inh: 0.1

What do the screens show for `O=C(COC(=O)/C=C/c1cccc([N+](=O)[O-])c1)Nc1cccnc1Cl`?
PKA-R2B activ: -9.8; PKA-R1A act: -0.4; Rin1 Abl inh: 1.0; UCH37 DUB inh: 0.1

What do the screens show for `NC(=O)c1cccc(-c2ccnc3c2CC(C(=O)Nc2ccccc2)O3)c1` (stereo not given)?
Rin1 Abl inh: 12.1*; Rin1-Abl confirm: 8.6*; GFP quencher: 0.2

How did CCn1ccc(C(=O)N2CCN(c3ncccn3)CC2)n1 do in these assays?
PKA-R2B activ: 3.2; PKA-R1A act: 0.7; Rin1 Abl inh: 7.3*; UCH37 DUB inh: -1.3; Rin1-Abl confirm: 6.3*; GFP quencher: -0.8

How did COc1ccc(C(=O)Nc2ccccc2C(=O)Nc2ccc(C(=O)O)cc2)cc1 do in these assays?
PKA-R2B activ: -5.7; PKA-R1A act: -1.9; Rin1 Abl inh: -2.3; UCH37 DUB inh: 0.4

What do the screens show for `CC1=C(C(=O)OC(C)C)C(c2cccnc2)C2=C(CCCC2=O)N1` (stereo not given)?
PKA-R2B activ: -11.8; PKA-R1A act: 9.1; Rin1 Abl inh: -2.1; UCH37 DUB inh: -405.5

What do the screens show for `COc1ccc(CCNC(=O)COC(=O)c2ccc([N+](=O)[O-])o2)cc1`?
PKA-R2B activ: 6.5; PKA-R1A act: -4.6; Rin1 Abl inh: 3.8; UCH37 DUB inh: 18.2

How did O=C(COc1ccccc1)NCC(c1cccs1)N1CCOCC1 (stereo not given) do in these assays?
PKA-R2B activ: 4.2; PKA-R1A act: 5.0; Rin1 Abl inh: 2.1; UCH37 DUB inh: -1.7

How did Cc1ccc(C2N(c3ccc(Cl)cc3)C(=O)N3CCCN23)cc1 (stereo not given) do in these assays?
PKA-R2B activ: -5.5; PKA-R1A act: 10.2; Rin1 Abl inh: 11.7*; UCH37 DUB inh: -0.1; Rin1-Abl confirm: 13.1*; GFP quencher: -0.8

What do the screens show for `CSc1nc(NC(C)C)nc(N2CCOCC2)n1`?
PKA-R2B activ: 0.6; PKA-R1A act: 2.9; Rin1 Abl inh: 0.5; UCH37 DUB inh: 3.3

What do the screens show for `CC(=NNC(=O)c1ccc2c(c1)OCCO2)c1ccccc1`?
UCH37 DUB inh: 4.6

Results for COc1ccc(Nc2nc3ccccc3nc2C)cc1 ?
PKA-R2B activ: 5.0; PKA-R1A act: 7.2; Rin1 Abl inh: -2.9; UCH37 DUB inh: 4.6

What do the screens show for `CC1(C)C(=O)OC(c2c(F)c(F)c(F)c(F)c2F)C2(CCCCC2)C1=O` (stereo not given)?
PKA-R2B activ: -12.5; PKA-R1A act: -0.3; Rin1 Abl inh: 7.5*; UCH37 DUB inh: 1.6; Rin1-Abl confirm: -1.7; GFP quencher: 1.4

What do the screens show for `Cc1ccc(OCCNC(=O)Cn2cnc3c(=O)n(C)c(=O)n(C)c32)cc1C`?
PKA-R2B activ: 7.4; PKA-R1A act: 13.7; Rin1 Abl inh: 10.5*; UCH37 DUB inh: 0.9; Rin1-Abl confirm: -0.4; GFP quencher: -3.0

What do the screens show for `O=C(NCCCCc1ccccc1)c1cccc(NC(=O)C2CCCCC2)c1`?
PKA-R2B activ: -0.7; PKA-R1A act: -11.8; Rin1 Abl inh: -1.0

What do the screens show for `CN(C)c1ccc(CNC(=O)C2(C)Cc3c(-c4cccc(C(N)=O)c4)ccnc3O2)cc1` (stereo not given)?
Rin1 Abl inh: 15.7*; Rin1-Abl confirm: 8.3*; GFP quencher: 2.1

What do the screens show for `Brc1ccc(N=NNc2ccccc2)cc1`?
PKA-R2B activ: -1.8; PKA-R1A act: 3.6; Rin1 Abl inh: 5.8*; Rin1-Abl confirm: -1.6; GFP quencher: -0.7

Results for CS(=O)(=O)N1CCCC(C(=O)Nc2ccccc2F)C1 (stereo not given) ?
PKA-R2B activ: -7.3; PKA-R1A act: -1.8; Rin1 Abl inh: 3.0; UCH37 DUB inh: -0.8

Results for COc1ccc(-c2cc(Cl)cc3c(=O)c4ccccc4n(C)c23)cc1F ?
PKA-R2B activ: 0.2; PKA-R1A act: -11.2; Rin1 Abl inh: 3.2; UCH37 DUB inh: 3.4
